ChEMBL document CHEMBL1124270, “Quinolone antibacterial agents. Synthesis and structure-activity relationships of 8-substituted quinoline-3-carboxylic acids and 1,8-naphthyridine-3-carboxylic acids” (1988)
≈ marks a conversion by molar mass, not a printed value.

Legend:
Assay type in all cases: functional
Streptococcus pneumoniae [1] = test: Minimum inhibitory concentration against Streptococcus pneumoniae SV-1 in vitro.
Mus musculus [2] = test: In vivo potency against Streptococcus pneumoniae using mouse protection assay when given orally; settings: po, read-out: PD50
Staphylococcus aureus [3] = test: Minimum inhibitory concentration against Staphylococcus aureus H228 in vitro.
Klebsiella pneumoniae = test: Minimum inhibitory concentration against Klebsiella pneumoniae MGH-2 in vitro.
Mus musculus [4] = test: In vivo potency against Escherichia coli vogel using mouse protection assay when given perorally; settings: po, read-out: PD50
Streptococcus pyogenes = test: (§1) Minimum inhibitory concentration against Streptococcus pyogenes C203 in vitro.
Escherichia coli [5] = test: Minimum inhibitory concentration against Escherichia coli vogel in vitro.
Escherichia coli [6] = test: Minimum concentration needed to produce linear DNA at an intensity relative to oxolinic at 10 ug/mL in Escherichia coli H560 in vitro.
Method in brief: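 DNA gyrase cleavage test, run as previously described: end point is the lowest drug level (µg/mL) that yields linear DNA at a band intensity matching oxolinic acid at 10 µg/mL. Values come from duplicate or triplicate experiments and are stated as accurate to ±50%.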

Staphylococcus aureus [7] = test: Minimum inhibitory concentration against Staphylococcus aureus UC-76 in vitro.
Enterobacter cloacae = test: Minimum inhibitory concentration against Enterobacter cloacae HA 2646 in vitro.
Mus musculus [8] = test: In vivo potency against Staphylococcus aureus using mouse protection assay when given orally; settings: po, read-out: PD50
Enterococcus faecalis = test: Minimum inhibitory concentration against Streptococcus faecalis MGH-2 in vitro.
Escherichia coli [9] = test: Minimum inhibitory concentration against Escherichia coli H560 in vitro.
Providencia rettgeri = test: Minimum inhibitory concentration against Providencia rettgeri H1771 in vitro.
Pseudomonas aeruginosa = test: Minimum inhibitory concentration against Pseudomonas aeruginosa UI-18 in vitro.
Bacteria = test: as §1
Staphylococcus aureus [10] = test: In vivo potency against Staphylococcus aureus using mouse protection assay following p.o. administration.; settings: po, read-out: PD50
Mus musculus [11] = test: In vivo potency against Escherichia coli vogel using mouse protection assay when given subcutaneously; settings: sc, read-out: PD50
Streptococcus pneumoniae [12] = test: In vivo potency against Streptococcus pneumoniae using mouse protection assay following p.o. administration.; settings: po, read-out: PD50
Staphylococcus aureus [13] = test: In vivo potency against Staphylococcus aureus using mouse protection assay following s.c. administration.; settings: sc, read-out: PD50
Streptococcus pneumoniae [14] = test: In vivo potency against Streptococcus pneumoniae using mouse protection assay following s.c. administration.; settings: sc, read-out: PD50

Structure (SMILES) | MIC (Streptococcus pneumoniae [1]) | ED50 (Mus musculus [2]) | MIC (Staphylococcus aureus [3]) | MIC (Klebsiella pneumoniae) | ED50 (Mus musculus [4]) | MIC (Streptococcus pyogenes) | MIC (Escherichia coli [5]) | DNA cleavage conc (gyrase) (Escherichia coli [6]) | MIC (Staphylococcus aureus [7]) | MIC (Enterobacter cloacae) | ED50 (Mus musculus [8]) | MIC (Enterococcus faecalis) | MIC (Escherichia coli [9]) | MIC (Providencia rettgeri) | MIC (Pseudomonas aeruginosa) | further results
NCC1CCN(c2c(F)cc3c(=O)c(C(=O)O)cn(C4CC4)c3c2F)C1 (stereo not drawn) | 6 ng/mL (≈ 0.0165 µM) | 10 mg/kg | 0.025 µg/mL (≈ 0.0688 µM) | 0.05 µg/mL (≈ 0.138 µM) | 6 mg/kg | 13 ng/mL (≈ 0.0358 µM) | 0.025 µg/mL (≈ 0.0688 µM) | 0.25 µg/mL | 0.003 µg/mL (≈ 0.00826 µM) | 0.05 µg/mL (≈ 0.138 µM) | 78 mg/kg | 0.013 µg/mL (≈ 0.0358 µM) | 6 ng/mL (≈ 0.0165 µM) | 0.1 µg/mL (≈ 0.275 µM) | 0.2 µg/mL (≈ 0.55 µM) | –
CNCC1CCN(c2c(F)cc3c(=O)c(C(=O)O)cn(C4CC4)c3c2F)C1 (stereo not drawn) | 6 ng/mL (≈ 0.0159 µM) | 2 mg/kg | 0.025 µg/mL (≈ 0.0662 µM) | 0.05 µg/mL (≈ 0.132 µM) | 2 mg/kg | 6 ng/mL (≈ 0.0159 µM) | 0.05 µg/mL (≈ 0.132 µM) | 0.25 µg/mL | 0.013 µg/mL (≈ 0.0344 µM) | 0.025 µg/mL (≈ 0.0662 µM) | 22 mg/kg | 0.013 µg/mL (≈ 0.0344 µM) | 6 ng/mL (≈ 0.0159 µM) | 0.2 µg/mL (≈ 0.53 µM) | 0.2 µg/mL (≈ 0.53 µM) | –
CNCC1CCN(c2nc3c(cc2F)c(=O)c(C(=O)O)cn3C2CC2)C1 (stereo not drawn) | 25 ng/mL (≈ 0.0694 µM) | – | 0.2 µg/mL (≈ 0.555 µM) | 0.2 µg/mL (≈ 0.555 µM) | 3 mg/kg | – | 0.1 µg/mL (≈ 0.277 µM) | 1 µg/mL | 0.025 µg/mL (≈ 0.0694 µM) | 0.2 µg/mL (≈ 0.555 µM) | – | 0.2 µg/mL (≈ 0.555 µM) | 50 ng/mL (≈ 0.139 µM) | 0.4 µg/mL (≈ 1.11 µM) | 0.8 µg/mL (≈ 2.22 µM) | MIC (Bacteria): 0.05 µg/mL (≈ 0.139 µM); ED50 (Staphylococcus aureus [10]): 3 mg/kg; ED50 (Mus musculus [11]): 1 mg/kg; ED50 (Streptococcus pneumoniae [12]): 27 mg/kg; ED50 (Staphylococcus aureus [13]): 1 mg/kg; ED50 (Streptococcus pneumoniae [14]): 11 mg/kg
